The subject of experiment [1] is BXPC-3. As to the kind of experiment: Cytotoxicity against human BxPC3 cells after 72 hrs by MTT assay. The format is functional. To be noted: BXPC-3, 72 h. The gist of the method:
(§1)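 MTT redox read-out; absorbance taken at 0 h (T0) and after 72 h exposure, with untreated cells as control (C). GI50 solved from (T − T0)/(C − T0) = 50%, i.e. viability halved relative to untreated after correction for time-zero cell count.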
On the technique in general: Formazan colour is commonly taken as a measure of viable cells.

Experiment [2] concerns HeLa. As to the kind of experiment: Cytotoxicity against human HeLa cells after 72 hrs by MTT assay. The format is functional. The gist of the method: as §1
Experiment [3] concerns T47D. Briefly: Cytotoxicity against human T47D cells after 72 hrs by MTT assay. The class given is functional. The gist of the method: as §1
The test system of experiment [4] is T98G. Briefly: Cytotoxicity against human T98G cells after 72 hrs by MTT assay. The format is functional. The gist of the method:
as §1

Experiment [5] relates to 786-0. As to the kind of experiment: Cytotoxicity against human 786-0 cells after 72 hrs by MTT assay. The following applies: 786-0, 72 h. The format is functional. The gist of the method: as §1
Experiment [6] in a line: Cytotoxicity against human U87 cells after 72 hrs by MTT assay. The format is functional, U-87MG ATCC. The following applies: U-87 MG. The gist of the method: as §1
Experiment [7] concerns NCI-H69. As to the kind of experiment: Cytotoxicity against human H69 cells. The class given is functional, cell-based.
The subject of experiment [8] is NCI-H69. Briefly: Ratio of NDGA IC50 to compound IC50 for human H69 cells. The class given is functional.

SMILES strings stand for the structures. Some results are limits rather than exact numbers.

Take `COc1ccc(CNC(=O)Nc2ccc(OC)c(OC)c2)cc1OC`: the GI50 in experiment [1], in experiment [2], in experiment [3], in experiment [4], in experiment [5] and in experiment [6] was over 100 µM throughout.

For the molecule `COc1ccc(CC(=O)N2CCc3cc(OC)c(OC)cc3C2)cc1OC`, the GI50 in experiment [1], in experiment [2], in experiment [3], in experiment [4], in experiment [5] and in experiment [6] was over 100 µM throughout.

With `COc1ccc(C2NCCc3cc(OC)c(OC)cc32)cc1OC` (stereo not drawn), the GI50 (commonly the concentration at which growth is held to half of that of the control) in experiment [1] was over 100 µM; in experiment [2] it was 57.6 µM; in experiment [3], over 100 µM; in experiment [4], over 100 µM; in experiment [5], over 100 µM; in experiment [6], over 100 µM.

For the molecule `COc1ccc(CCNS(=O)(=O)c2ccc(OC)c(OC)c2)cc1OC`, the GI50 in experiment [1], in experiment [2], in experiment [3], in experiment [4], in experiment [5] and in experiment [6] was over 100 µM each time.

In the case of `COc1ccc(CCNC(=O)c2ccc(OC)c(OC)c2)cc1OC`, the GI50 in experiment [1], in experiment [2], in experiment [3], in experiment [4], in experiment [5] and in experiment [6] was over 100 µM in each case.

For the molecule `COc1ccc(NS(=O)(=O)c2ccc(OC)c(OC)c2)cc1OC`, the GI50 in experiment [1], in experiment [2], in experiment [3], in experiment [4], in experiment [5] and in experiment [6] was over 100 µM each time.

For the molecule `CC(Cc1ccc(O)c(O)c1)C(C)Cc1ccc(O)c(O)c1` (stereo not drawn) [NORDIHYDROGUAIARETIC ACID], the IC50 (usually the point on the concentration scale where inhibition reaches its midpoint) in experiment [7] turned out to be 4.4 µM.

`COc1ccc(CN2CCc3cc(OC)c(OC)cc3C2)cc1OC`: the GI50 in experiment [1] is over 100 µM; in experiment [2], 55.9 µM; in experiment [3], 45.4 µM; in experiment [4], over 100 µM; in experiment [5], over 100 µM; in experiment [6], over 100 µM.

Take `COc1ccc(/C=C/C(=O)Nc2ccc(OC)c(OC)c2)cc1OC`: the GI50 in experiment [1], in experiment [2], in experiment [3], in experiment [4], in experiment [5] and in experiment [6] was over 50 µM throughout.

Take `COc1ccc(CCNC(=O)Cc2ccc(OC)c(OC)c2)cc1OC`: the GI50 in experiment [1], in experiment [2], in experiment [3], in experiment [4], in experiment [5] and in experiment [6] was over 100 µM each time.

With `COc1ccc(CC(=O)Nc2ccc(OC)c(OC)c2)cc1OC`, the GI50 in experiment [1], in experiment [2], in experiment [3], in experiment [4], in experiment [5] and in experiment [6] was over 100 µM in each case.

Consider `COc1ccc(CNS(=O)(=O)c2ccc(OC)c(OC)c2)cc1OC`, for which the GI50 in experiment [1], in experiment [2], in experiment [3], in experiment [4], in experiment [5] and in experiment [6] was over 100 µM throughout.

As to `COc1ccc(CNC(=O)Cc2ccc(OC)c(OC)c2)cc1OC`, the GI50 in experiment [1], in experiment [2], in experiment [3], in experiment [4], in experiment [5] and in experiment [6] was over 100 µM throughout.

For the molecule `COc1ccc(CNC(=O)NCc2ccc(OC)c(OC)c2)cc1OC`, the GI50 in experiment [1], in experiment [2], in experiment [3], in experiment [4], in experiment [5] and in experiment [6] was over 100 µM in each case.

Consider `COc1ccc(/C=C/C=C/c2ccc(OC)c(OC)c2)cc1OC`, for which the GI50 is 3.41 µM in experiment [1]; over 100 µM in experiment [2]; over 100 µM in experiment [3]; over 100 µM in experiment [4]; 2.67 µM in experiment [5]; over 100 µM in experiment [6].

For the molecule `COc1ccc(S(=O)(=O)N2CCc3cc(OC)c(OC)cc3C2)cc1OC`, the GI50 in experiment [1], in experiment [2], in experiment [3], in experiment [4], in experiment [5] and in experiment [6] was over 50 µM in each case.

In the case of `COc1ccc(C2=NCCc3cc(OC)c(OC)cc32)cc1OC`, the GI50 was over 100 µM in experiment [1]; 79.3 µM in experiment [2]; over 100 µM in experiment [3]; over 100 µM in experiment [4]; over 100 µM in experiment [5]; over 100 µM in experiment [6].

Take `COc1ccc(C[C@@H](C)[C@@H](C)Cc2ccc(OC)c(OC)c2)cc1OC` [TERAMEPROCOL]: the GI50 in experiment [1] was 17.1 µM; in experiment [2], over 50 µM; in experiment [3], 5.36 µM; in experiment [4] it was over 50 µM; in experiment [5], 4.54 µM; in experiment [6], over 50 µM.

Consider `COc1ccc([C@H]2O[C@H](c3ccc(OC)c(OC)c3)[C@@H](C)[C@H]2C)cc1OC` [GANSCHISANDRINE], for which the concentration for 50% growth inhibition (GI50) in experiment [1] was 17.2 µM; in experiment [2], over 75 µM; in experiment [3], 4.4 µM; in experiment [4] it was 58.3 µM; in experiment [5], over 75 µM; in experiment [6] it was over 75 µM.

With `COc1ccc(NC(=O)c2ccc(OC)c(OC)c2)cc1OC`, the GI50 in experiment [1], in experiment [2], in experiment [3], in experiment [4], in experiment [5] and in experiment [6] was over 100 µM in each case.

On to `COc1ccc(C(=O)N2CCc3cc(OC)c(OC)cc3C2)cc1OC`, for which the GI50 in experiment [1] came out at 13.6 µM; in experiment [2] it was 8.23 µM; in experiment [3] it was 11.9 µM; in experiment [4], 10.1 µM; in experiment [5] it was 24.1 µM; in experiment [6], 20.6 µM.

As to `Oc1ccc(CCCCc2ccc(O)c(O)c2)cc1O`, in experiment [8], the “Ratio IC50” value worked out at 10. In experiment [7], this molecule displayed an IC50 of 0.3 µM.

On to `COc1ccc(/C=C2/CCc3cc(OC)c(OC)cc32)cc1OC` (mixture of isomers), for which the GI50 was 8.1 µM in experiment [1]; over 25 µM in experiment [2]; 4.24 µM in experiment [3]; over 25 µM in experiment [4]; 5.5 µM in experiment [5]; over 25 µM in experiment [6].

`COc1ccc(C(=O)C2=NCCc3cc(OC)c(OC)cc32)cc1OC`: the GI50 in experiment [1] was 26.3 µM; in experiment [2], 16.9 µM; in experiment [3], 16.1 µM; in experiment [4], over 100 µM; in experiment [5], over 100 µM; in experiment [6], over 100 µM.

On to `COc1ccc(CNC(=O)c2ccc(OC)c(OC)c2)cc1OC`, for which the GI50 in experiment [1], in experiment [2], in experiment [3], in experiment [4], in experiment [5] and in experiment [6] was over 100 µM throughout.

For the molecule `COc1ccc(/C=C/C(=O)NCc2ccc(OC)c(OC)c2)cc1OC`, the GI50 in experiment [1] is over 75 µM; in experiment [2], over 75 µM; in experiment [3] it was over 100 µM; in experiment [4], 70.3 µM; in experiment [5] it was 68.4 µM; in experiment [6], 57.1 µM.

As to `COc1ccc(NC(=O)Nc2ccc(OC)c(OC)c2)cc1OC`, the concentration for 50% growth inhibition (GI50) in experiment [1], in experiment [2], in experiment [3], in experiment [4], in experiment [5] and in experiment [6] was over 50 µM in each case.

The values are drawn from ChEMBL document CHEMBL2439991, “Restraining the flexibility of the central linker in terameprocol results in constrained analogs with improved growth inhibitory activity” (Bioorg Med Chem Lett, 2013).
